Experimental data reported in ChEMBL document CHEMBL1124400, “Synthesis and evaluation of antileukemic activity of 5-thienyl- or 5-(2-furyl)-2,3-dihydro-6,7-bis(hydroxymethyl)-1H-pyrrolizine bis(alkylcarbamates) and derivatives” (J Med Chem, 1989).
Several values for one entry are separate records, joined by “and”; a condition that tells them apart may be missing. Equal entries are not always repeated.

What was measured:
[1] = system: Mus musculus; assay: Median survival time of treated group / untreated group, when 20 mg/kg compound is administered intraperitoneally in L1210 leukemic mice; format: functional; conditions: route intraperitoneal
How it was run: (§1)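 Male 3-month-old B6D2F1 mice, 10⁵ L1210 cells ip on day 0. Compound was given ip on days 1, 5 and 9 in aqueous 20% Tween 80 (0.1–0.2 mL per 20 g), 8 mice per group. Twelve vehicle controls. Daily mortality with autopsy to assign leukemic versus toxic death. I = treated MST × 100/control MST. Wilcoxon test, p < 0.05; active if I > 125 and p < 0.05.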

[2] = system: Mus musculus; assay: MST of mitomycin 2 mg/kg treated group x 100/MST of untreated control group at a dose of 20 mg/kg in L1210 leukemic mice; format: functional
How it was run: (§2)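 Reference group of 8 B6D2F1 mice bearing ip-grafted 10⁵ L1210 cells (day 0), given mitomycin 2 mg/kg in distilled water ip on days 1, 5 and 9. Controls were 12 mice given vehicle only. Mortality was followed daily with autopsy. Ref I = mitomycin-group MST × 100/control MST, run alongside each test experiment.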

[3] = Ratio, I x 100/ref I at a dose of 20 mg/kg in L1210 leukemic mice; format: functional
How it was run: (§3)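 Male B6D2F1 mice, 3 months old, received 10^5 L1210 cells ip on day 0. Dosing was ip on days 1, 5 and 9 in 20% aqueous Tween 80, 0.1–0.2 mL per 20 g, with 8 mice per group. There were 12 vehicle controls and 8 mice given mitomycin 2 mg/kg ip in water. Daily mortality was recorded, with autopsies. Ratio = treated-group MST ×100/reference-group MST; Wilcoxon, p<0.05.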

[4] = system: Mus musculus; assay: MST of mitomycin 2 mg/kg treated group x 100/MST of untreated control group at a dose of 25 mg/kg in L1210 leukemic mice; format: functional; how it was run: as §2
[5] = system: Mus musculus; assay: Median survival time of treated group / untreated group, when 25 mg/kg compound is administered intraperitoneally in L1210 leukemic mice; format: functional; conditions: route intraperitoneal; how it was run: as §1
[6] = Lethal dose in L1210 leukemic mice, by administering compound intraperitoneally; format: toxicity, organism-based; conditions: mouse, in vivo, ip
How it was run: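 Male B6D2F1 mice (3 months old) received 10⁵ L1210 leukemia cells ip on day 0. One day later they were given compound ip. Mortality was recorded daily for 9 days and the acute LD50 expressed in mg/kg.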

[7] = Ratio, I x 100/ref I at a dose of 25 mg/kg in L1210 leukemic mice; format: functional; how it was run: as §3
[8] = system: Mus musculus; assay: Median survival time of treated group / untreated group, when 35 mg/kg compound is administered intraperitoneally in L1210 leukemic mice; format: functional; conditions: route intraperitoneal; how it was run: as §1
[9] = system: Mus musculus; assay: Median survival time of treated group / untreated group, when 65 mg/kg compound is administered intraperitoneally in L1210 leukemic mic; format: functional; conditions: route intraperitoneal; how it was run: as §1
[10] = Ratio of acute lethal dose to the efficient dose 65 mg/kg; format: functional
How it was run: (§4)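 Ratio of acute LD50 to efficient dose. LD50 came from single ip dosing one day after ip grafting of 10⁵ L1210 cells in B6D2F1 mice, with 9-day mortality. The efficient dose came from ip treatment on days 1, 5 and 9 in the median-survival test.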

[11] = Ratio of acute lethal dose to the efficient dose 40 mg/kg; format: functional; how it was run: as §4
[12] = system: Mus musculus; assay: Median survival time of treated group / untreated group, when 40 mg/kg compound is administered intraperitoneally in L1210 leukemic mice; format: functional; conditions: route intraperitoneal; how it was run: as §1
[13] = Ratio of acute lethal dose to the efficient dose 35 mg/kg; format: functional; how it was run: as §4
[14] = Ratio, I x 100/ref I at a dose of 40 mg/kg in L1210 leukemic mice; format: functional; how it was run: as §3
[15] = system: Mus musculus; assay: MST of mitomycin 2 mg/kg treated group x 100/MST of untreated control group at a dose of 35 mg/kg in L1210 leukemic mice; format: functional; how it was run: as §2
[16] = system: Mus musculus; assay: MST of mitomycin 2 mg/kg treated group x 100/MST of untreated control group at a dose of 65 mg/kg in L1210 leukemic mice; format: functional; how it was run: as §2
[17] = Ratio, I x 100/ref I at a dose of 35 mg/kg in L1210 leukemic mice; format: functional; how it was run: as §3
[18] = system: Mus musculus; assay: MST of mitomycin 2 mg/kg treated group x 100/MST of untreated control group at a dose of 40 mg/kg in L1210 leukemic mice; format: functional; how it was run: as §2
[19] = Ratio of acute lethal dose to the efficient dose 30 mg/kg; format: functional; how it was run: as §4
[20] = Ratio, I x 100/ref I at a dose of 65 mg/kg in L1210 leukemic mice; format: functional; how it was run: as §3
[21] = system: Mus musculus; assay: Median survival time of treated group / untreated group, when 30 mg/kg compound is administered intraperitoneally in L1210 leukemic mice; format: functional; conditions: route intraperitoneal; how it was run: as §1
[22] = system: Mus musculus; assay: MST of mitomycin 2 mg/kg treated group x 100/MST of untreated control group at a dose of 50 mg/kg in L1210 leukemic mice; format: functional; how it was run: as §2
[23] = Ratio, I x 100/ref I at a dose of 50 mg/kg in L1210 leukemic mice; format: functional; how it was run: as §3
[24] = system: Mus musculus; assay: MST of mitomycin 2 mg/kg treated group x 100/MST of untreated control group at a dose of 15 mg/kg in L1210 leukemic mice; format: functional; how it was run: as §2
[25] = system: Mus musculus; assay: Median survival time of treated group / untreated group, when 50 mg/kg compound administered intraperitoneally in L1210 leukemic mice; format: functional; conditions: route intraperitoneal; how it was run: as §1
[26] = system: Mus musculus; assay: MST of mitomycin 2 mg/kg treated group x 100/MST of untreated control group at a dose of 100 mg/kg in L1210 leukemic mice; format: functional; how it was run: as §2
[27] = system: Mus musculus; assay: Median survival time of treated group / untreated group, when 15 mg/kg compound is administered intraperitoneally in L1210 leukemic mice; format: functional; conditions: route intraperitoneal; how it was run: as §1
[28] = Ratio, I x 100/ref I at a dose of 15 mg/kg in L1210 leukemic mice; format: functional; how it was run: as §3
[29] = Ratio, I x 100/ref I at a dose of 100 mg/kg in L1210 leukemic mice; format: functional; how it was run: as §3
[30] = Ratio, I x 100/ref I at a dose of 30 mg/kg in L1210 leukemic mice; format: functional; how it was run: as §3
[31] = system: Mus musculus; assay: MST of mitomycin 2 mg/kg treated group x 100/MST of untreated control group at a dose of 30 mg/kg in L1210 leukemic mice; format: functional; how it was run: as §2

CC(C)NC(=O)OCc1c(COC(=O)NC(C)C)c(-c2ccsc2)n2c1CCC2
Oncostatic index [1]: 100 | Ref I oncostatic index [2]: 139 | Ratio [3]: 72 | Ref I oncostatic index [4]: 162 | Oncostatic index [5]: 117 | LD50 [6]: 65 mg/kg | Ratio [7]: 72

CNC(=O)OCc1c(COC(=O)NC)c(-c2cccs2)n2c1CCC2
Oncostatic index [8]: 167 | Oncostatic index [9]: 125 | Ratio [10]: 1.8 | Ratio [11]: 3 | Oncostatic index [12]: 138 | Ratio [13]: 3.4 | Ratio [14]: 100 | Ref I oncostatic index [15]: 167 | Ref I oncostatic index [16]: 125 | Ratio [17]: 100 | Ref I oncostatic index [18]: 138 | Ratio [19]: 1.7 | Ratio [20]: 100 | LD50 [6]: 120 mg/kg

CC(=O)OCc1c(COC(C)=O)c(-c2cccs2)n2c1CCC2
Oncostatic index [21]: 114 and 100 | Ref I oncostatic index [22]: 136 | Ratio [23]: 92 | Ref I oncostatic index [24]: 121 | Oncostatic index [25]: 117 | Ref I oncostatic index [26]: 125 | Oncostatic index [27]: 100 | LD50 [6]: 80 mg/kg | Ratio [28]: 83 | Ratio [29]: 80 | Ratio [30]: 86 | Ref I oncostatic index [31]: 140
